Compound activity from PubChem BioAssay.
S1P4 agonist = S1P4 receptor agonists, primary screen, cell-based; S1P4-expressing cell line, agonist reporter assay; actives 0.35% (n = 220,000); Sphingosine 1-phosphate receptor 4 (Homo sapiens), O95977; AID 1509, 2009; activation, % at 4.98 µM; in the data active = activation above about 11%;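 also: 0% = DMSO vehicle and 100% = reference agonist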
Target sequence (O95977 whole entry, looked up): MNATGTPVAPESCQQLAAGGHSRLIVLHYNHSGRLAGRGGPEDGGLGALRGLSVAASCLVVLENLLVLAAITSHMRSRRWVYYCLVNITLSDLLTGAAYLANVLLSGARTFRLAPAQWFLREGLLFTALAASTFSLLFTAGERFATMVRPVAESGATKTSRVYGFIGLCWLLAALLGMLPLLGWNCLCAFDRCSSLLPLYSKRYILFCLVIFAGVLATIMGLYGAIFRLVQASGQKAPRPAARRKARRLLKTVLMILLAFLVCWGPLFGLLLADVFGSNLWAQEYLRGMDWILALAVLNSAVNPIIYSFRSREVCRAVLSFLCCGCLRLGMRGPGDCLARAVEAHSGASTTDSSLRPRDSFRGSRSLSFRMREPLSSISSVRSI
TNAP inh hi DEA = human TNAP enzyme inhibitors, primary screen, biochemical, luminescent, high phosphate acceptor level, uHTS | Alkaline phosphatase, tissue-nonspecific isozyme (Homo sapiens), P05186 | purified TNAP, CDP-star luminescence, 1 M DEA | inhibition, % at 20 µM | actives 0.03% (n = 200,000) | AID 1135, 2008;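 active = over 50% inhibition of tissue-nonspecific alkaline phosphatase at 20 µM in the single-dose screen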;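 also: plate controls were DMSO wells for no effect and EDTA-quenched wells as full inhibition for full effect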
TNAP act hi DEA = TNAP activators at high phosphate acceptor level, primary screen, biochemical, luminescence, uHTS. AID 1136, 2008. activation factor at 20 µM. Alkaline phosphatase, tissue-nonspecific isozyme (Homo sapiens), P05186. 200,000 tested, under 10 active. purified TNAP, CDP-star luminescence, 1 M DEA, 30 min; stronger effect = higher value; 0 = EDTA background, 1 = DMSO-only activity;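 active = activation factor at least 2 at 20 µM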
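Measured by: Luminescent substrate turnover signal | Test system: Human TNAP | Input: TNAP 1/800 final | Dosing: 20 µM single point | Schedule: 30 min, room temperature | Controls: EDTA wells as negative control, DMSO wells as positive control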
TNAP inh no acc = human TNAP enzyme inhibitors, primary screen, biochemical, luminescent, no phosphate acceptor, uHTS; Alkaline phosphatase, tissue-nonspecific isozyme (Homo sapiens), P05186; purified TNAP, CDP-star luminescence, 30 min; inhibition, % at 20 µM; actives 0.26% (n = 200,000);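 active = tissue-nonspecific alkaline phosphatase inhibition above about 50% at 20 µM in the single-dose screen, limit read from the data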;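 also: 0% = DMSO negative control and 100% = EDTA positive control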
S1P3 antag = S1P3 receptor antagonists, primary screen, cell-based. inhibition, % at 4.98 µM. actives 0.27% (n = 170,000). CHO S1P3 NFAT-BLA reporter, FRET fluorescence, antagonist mode. Sphingosine 1-phosphate receptor 3 (Homo sapiens), Q99500;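 active = inhibition above the plate cutoff, the mean inhibition of test wells on that plate plus 3 SD, cut at about 28% in these data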;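 also: cells challenged with S1P at its EC80 of 0.8 µM; blue over green emission ratio from cleaved BLA substrate after 4 h stimulation; 0% = S1P-stimulated wells and 100% = unstimulated DMSO-only wells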
Target sequence (Q99500 whole entry, looked up): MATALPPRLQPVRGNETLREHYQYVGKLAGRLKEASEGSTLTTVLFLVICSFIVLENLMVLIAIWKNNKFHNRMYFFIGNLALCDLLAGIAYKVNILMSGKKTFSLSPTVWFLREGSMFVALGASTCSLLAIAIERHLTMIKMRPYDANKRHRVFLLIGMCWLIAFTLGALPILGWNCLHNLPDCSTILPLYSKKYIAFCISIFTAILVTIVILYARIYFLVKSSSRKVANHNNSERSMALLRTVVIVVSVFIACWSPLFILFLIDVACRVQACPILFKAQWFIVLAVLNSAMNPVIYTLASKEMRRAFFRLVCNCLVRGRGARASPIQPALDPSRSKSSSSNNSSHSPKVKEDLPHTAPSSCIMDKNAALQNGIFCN
S1P4 antagonist = S1P4 receptor antagonists, primary screen, cell-based. Sphingosine 1-phosphate receptor 4 (Homo sapiens), O95977. S1P4-expressing cells, antagonist mode, reporter read-out. inhibition, % at 4.98 µM. actives 0.26% (n = 220,000). AID 1510, 2009; in the data active = inhibition above about 29%;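 also: 0% = wells stimulated with agonist and 100% = vehicle wells without agonist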
S1P4 agonist cf = S1P4 receptor agonists, retest, confirmation, cell-based, high throughput; shares compounds with S1P4 agonist; S1P4 agonist cell-based reporter assay; activation, % at 4.98 µM; actives 7% (n = 740); AID 1523, 2009; in the data active = activation above about 12%;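 also: 0% = vehicle and 100% = full reference agonist response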
S1P1 ag = S1P1 receptor agonists, human, counter-screen for S1P4 agonist project, cell-based; shares compounds with S1P4 agonist; actives 4% (n = 740); activation, % at 4.98 µM; S1P1 agonist cell-based assay, activation; AID 1563, 2009; in the data active = activation above about 21%;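 also: 0% = vehicle wells and 100% = reference agonist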
* hit, by the source's call; x = no result shown. Sampled rows, rich in hits. Any-hit rate of the full collection: about 1.1%.

SMILES | S1P4 agonist | TNAP inh hi DEA | TNAP act hi DEA | TNAP inh no acc | S1P3 antag | S1P4 antagonist | S1P4 agonist cf | S1P1 ag
COc1ccc(C)cc1NC(=O)c1cnc2n(c1=O)CCS2 | 16.9* | 3.8 | 1 | -5.6 | 2.1 | -17.9 | -1.8 | -1.2
O=C(COC(=O)c1ccc(CO)cc1)Nc1ccc(OC(F)F)cc1 | -1.1 | -6.9 | 1.1 | -4.1 | -15.8 | -0.8 | x | x
Cc1ccccc1/C=N/Nc1nc2ccccc2[nH]1 | -0.2 | -3.4 | 1 | -18.2 | 1.2 | 15.0 | x | x
C=CCn1c(SCC(=O)Nc2nnc(CC)s2)nnc1-c1ccco1 | 29.1* | 0.4 | 1 | -2.9 | -8.8 | -15.5 | -1.3 | 0.5
CCCCCC(=O)Nc1ccc(Cl)cn1 | 15.1* | -4.9 | 1 | -3.6 | 10.3 | -9.1 | -1.1 | -3.7
Nn1cc(-c2ccccc2)nc1SCC(=O)Nc1ccc(S(N)(=O)=O)cc1 | -0.5 | x | x | x | 4.3 | -7.7 | x | x
COc1ccc(CCNC(=O)C(=O)NCc2cccs2)cc1OC | 0.7 | -4.5 | 1 | -9.0 | 8.7 | -13.7 | x | x
O=C(Nc1ccc(N2CCOCC2)cc1)Nc1ccc(Cl)c(Cl)c1 | -0.2 | -3.5 | 1 | -10.1 | x | 6.6 | x | x
COc1ccc(-c2nnc3n2N=C(C)CS3)cc1 | -1.0 | -1.1 | 1 | -5.8 | x | 14.8 | x | x
NC(=O)C1CCN(C2CC(=O)N(Cc3cccs3)C2=O)CC1 (configuration not stated) | 28.0* | 4.7 | 1 | -13.5 | x | 2.7 | -2.3 | 5.8
Cc1cc(N(CCO)CCO)ccc1N=Nc1cc(F)ccc1F | 11.2* | 37.9 | 0.6 | 39.5 | -17.1 | 4.0 | -1.7 | -4.8
CC(=O)NN1C(=O)c2ccc(Oc3ccc([N+](=O)[O-])cc3)cc2C1=O | 0.0 | -4.2 | 1 | -6.7 | x | -1.5 | x | x
CCCn1c(=O)c(-c2nc3ccccc3[nH]2)c(O)c2ccccc21 | 0.9 | -6.2 | 1.1 | -31.3 | -5.3 | -20.4 | x | x
CN(C)/C=C/C1=CC(=O)CC(C)(C)C1 | -1.3 | 3.0 | 1 | 2.9 | -9.3 | -11.4 | x | x
COc1ccc(C)cc1NC(=O)c1cnc2scc(C)n2c1=O | -0.4 | -7.2 | 1.1 | -14.3 | -19.1 | -13.2 | x | x
Clc1ccc(C2CC(c3cccs3)n3ncnc3N2)c(Cl)c1 (configuration not stated) | 27.2* | -6.4 | 1.1 | -3.6 | 11.0 | 5.2 | -1.7 | -4.6
COc1cc(NC2=CC(=O)CC(C)(C)C2)cc(OC)c1 | 28.0* | 3.0 | 1 | -8.7 | -12.3 | -1.7 | -1.5 | 2.8
CC(/C=N/NC(=O)c1cc(-c2cccn2C)n[nH]1)=C\c1ccccc1 | 0.5 | x | x | x | 4.7 | 5.6 | x | x
COc1ccc(/C=N/N2CCN(c3ccccc3OC)CC2)cc1OC | -2.4 | -2.5 | 1 | -5.7 | x | -9.4 | x | x
COc1ccc(N=c2oc3cc(O)ccc3cc2C(=O)NCC2CCCO2)cc1 (configuration not stated) | 12.0* | 7.2 | 0.9 | -5.4 | 24.5 | -19.8 | 1.5 | -2.5
COc1ccc(NC(=S)N2CCN(c3ccccn3)CC2)cc1OC | 27.6* | -5.6 | 1.1 | 2.1 | 3.9 | -23.4 | -2.0 | -6.7
CCOc1ccccc1N=c1oc2cc(O)ccc2cc1C(=O)NCC1CCCO1 (configuration not stated) | 61.0* | 7.7 | 0.9 | 2.2 | x | -52.0 | 4.5 | -1.2
CCn1cc(/C=C/C(=O)Nc2c(C)nn(Cc3ccccc3C)c2C)cn1 | 20.4* | 4.0 | 1 | -2.9 | -2.9 | -18.8 | -0.8 | 3.1
CNC(=S)N1CCc2cc(OC)c(OC)cc2C1COc1ccc(OC)cc1 (configuration not stated) | 0.2 | 0.8 | 1 | -11.9 | 0.9 | -27.4 | x | x
Cn1nccc1NC(=O)CSCC(=O)O | -0.9 | x | x | x | -11.1 | -12.0 | x | x
SMILES | S1P4 agonist | TNAP inh hi DEA | TNAP act hi DEA | TNAP inh no acc | S1P3 antag | S1P4 antagonist | S1P4 agonist cf | S1P1 ag
O=C(NC(Cc1ccccc1)C(=O)O)/C(=C\c1ccc(Cl)cc1)NC(=O)c1ccccc1 (configuration not stated) | -0.3 | -0.6 | 1 | -4.8 | -22.6 | -19.2 | x | x
COc1ccc(C(=O)CC(Nc2ccc([N+](=O)[O-])cc2)c2ccc(Cl)cc2)cc1 (configuration not stated) | -2.3 | 2.6 | 1 | -3.4 | x | -1.9 | x | x
O=C(Nc1ccc(OCC(=O)N2CCOCC2)cc1)Nc1cccc2ccccc12 | 1.6 | -4.8 | 1 | -25.2 | -11.5 | -13.1 | x | x
CC(C)CC(=O)Nc1ccc(-c2nnn(CC(=O)NCc3ccco3)n2)cc1 | 14.2* | 0.1 | 1 | -0.6 | -10.3 | -3.5 | -1.6 | -4.6
COc1ccc(NC(=O)CSc2nc3ccccc3n2-c2ccccc2)c([N+](=O)[O-])c1 | 44.5* | -5.8 | 1.1 | 16.7 | -3.4 | -5.5 | -0.6 | -2.8
CC(=O)NN1C(=O)c2ccc(Oc3ccc4c(c3)C(=O)N(NC(C)=O)C4=O)cc2C1=O | 22.7* | -2.9 | 1 | -47.5 | -9.5 | -10.9 | -2.0 | 0.5
O=C1CCC([N+](=O)[O-])C(c2ccc3c(c2)OCO3)N1 (configuration not stated) | 114.4* | -2.9 | 1 | -2.2 | -15.4 | 5.2 | -0.5 | 1.5
O=c1c2[nH]c3ccccc3c2ncn1CCC1=CCCCC1 | 17.1* | -7.2 | 1.1 | -7.2 | 11.7 | -9.3 | -1.5 | -1.9
CCN(CC)c1ccc2c(C)c(Cl)c(=O)oc2c1 | 15.9* | -15.4 | 1.2 | -20.4 | 6.2 | -3.7 | 8.5 | 9.3
O=C(c1ccc2c(=O)n3c(nc2c1)CCCCC3)N1CCc2ccccc21 | 1.6 | x | x | x | 7.7 | 8.8 | x | x
O=[N+]([O-])c1cccc(NC(=S)NCCc2ccccc2)c1 | 20.3* | 0.6 | 1 | -1.6 | -1.9 | -18.1 | -1.9 | 2.9
O=c1c2c3c(sc2nc2sc(CN4CCOCC4)cn12)CCCC3 | 40.5* | -1.8 | 1 | -1.2 | 2.2 | -13.0 | -2.0 | -4.2
COc1ccccc1/C=C(/CC(=O)NCc1ccc(F)cc1)c1nc2ccccc2s1 | 63.1* | -0.1 | 1 | -1.9 | 0.8 | 11.6 | -1.3 | -4.9
Cc1ccc(OCc2nnc(SCC(N)=O)n2N)cc1 | 2.0 | -1.0 | 1 | -2.5 | -20.9 | -10.0 | x | x
COc1ccc(NC(=O)CSc2nc(C)cs2)c(OC)c1 | 73.9* | -3.7 | 1 | -8.5 | -5.7 | 5.4 | -2.8 | 1.4
